High-throughput results: PubChem, several laboratories
MT1-MMP act inh: blockers of MT1-MMP proenzyme processing, primary screen, HT1080 RFP-PRO-GFP cells, GFP/RFP fluorescence | Matrix metalloproteinase-14 (Homo sapiens), P50281 | GFP/RFP ratio fluorescence, overnight; percent of plate control window, DMSO zero | GFP/RFP ratio change, % at 20 µM | 360,000 tested, 0.061% active;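 active = GFP/RFP ratio change of at least 30% with cell ATP level not reduced by more than half and red fluorescence within 50% of control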
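Compound: 20 µM single dose, 1% DMSO / System: HT1080 RFP-PRO-GFP cells / Controls: DMSO and RFP-L50D-GFP cell wells / Read-out basis: GFP/RFP fluorescence ratio / Schedule: overnight compound exposure at 37 °C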
Granule exo inh: LAMP-1 surface exposure blockers, TALL-104 cells – cell-based, flow cytometry, MLPCN library, primary screen. TALL-104 LAMP-1 surface exposure; cells stimulated with thapsigargin and PMA. inhibition, % at 10 µM. 360,000 tested, 0.66% active. AID 651702, 2012;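 active = inhibition above about 55%, limit read from the data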
VLA-4 inh: inhibition in human VLA-4 binding assay, primary screen, VLA-4 allosteric modulator project, MLPCN library, flow cytometry, VLA-4 expressing cells; Integrin alpha-4 (Homo sapiens), P13612; ligand binding flow cytometry; inhibition, % (about 7 µM as worked out from the volumes in the protocol); 330,000 tested, 0.2% active; AID 2557, 2010; in the data active = inhibition above about 50%
DAGLB inh: DAGLB lipase inhibitors, primary screen, biochemical, fluorescence, HTS; Diacylglycerol lipase-beta (Homo sapiens), Q8NCG7; 340,000 tested, 0.059% active; HEK293T DAGLB membrane lysate, EnzChek fluorogenic substrate; inhibition, % at 5.17 µM; in the data active = inhibition above about 34%
Target sequence (Q8NCG7 whole entry, looked up): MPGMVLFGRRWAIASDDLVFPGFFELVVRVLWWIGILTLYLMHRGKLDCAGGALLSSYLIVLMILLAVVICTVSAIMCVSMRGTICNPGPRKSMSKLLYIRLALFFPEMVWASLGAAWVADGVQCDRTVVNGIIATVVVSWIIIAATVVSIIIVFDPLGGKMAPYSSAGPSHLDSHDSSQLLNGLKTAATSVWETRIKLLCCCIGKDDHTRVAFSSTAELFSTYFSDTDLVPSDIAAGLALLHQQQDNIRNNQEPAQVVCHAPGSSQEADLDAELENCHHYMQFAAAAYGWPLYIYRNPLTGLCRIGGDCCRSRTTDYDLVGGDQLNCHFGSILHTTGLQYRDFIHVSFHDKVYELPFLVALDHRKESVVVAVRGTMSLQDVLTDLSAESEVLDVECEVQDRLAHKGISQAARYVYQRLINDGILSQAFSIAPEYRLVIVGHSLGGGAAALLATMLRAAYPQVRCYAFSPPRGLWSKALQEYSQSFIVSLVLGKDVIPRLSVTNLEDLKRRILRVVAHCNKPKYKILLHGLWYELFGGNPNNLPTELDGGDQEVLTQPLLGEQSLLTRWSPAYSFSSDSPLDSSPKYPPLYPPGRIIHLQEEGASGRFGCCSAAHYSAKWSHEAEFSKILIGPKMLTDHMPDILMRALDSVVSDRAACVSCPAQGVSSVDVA
ABCB6 inh MLPCN: ABCB6 transporter inhibitors, primary screen, K562-ABCB6 cells, flow cytometry, MLPCN library; ATP-binding cassette sub-family B member 6 (Homo sapiens), Q9NP58; K562-ABCB6 porphyrin accumulation, 1 h; active compounds read low; fluorescence ratio to DMSO, % at 10 µM; 360,000 tested, 0.19% active; AID 602162, 2011;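 active = fluorescence ratio to DMSO below 75%, the collection mean minus 3 SD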;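 also: signal is porphyrin accumulated inside mitochondria; lower ratio means ABCB6 inhibition with less porphyrin fluorescence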
FGF22 binding: binders of human FGF22 protein, primary screen, FGF22 synaptogenesis inhibitor project, biophysical, thermal shift, single point. 340,000 tested, 1.5% active. recombinant FGF22 thermal shift, SYPRO orange fluorescence; percent of sucrose octasulfate shift, DMSO zero. AID 651658, 2012. Fibroblast growth factor 22 (Homo sapiens), Q9HCT0. activity (Tm shift, normalised), % at 9.99 µM;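 active = mean Tm shift, scaled 0 neutral to 100 positive control, at about 1.3% or above, every replicate too, limit read from the data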
A number is an active result; ! = not active in a repeat. Most compounds without a hit are left out; they make up all but 2% or so of the library.

`CCC(=O)N1CC2(CCN(Cc3cccnc3)CC2)c2c(n(C)c3cc(OC)ccc23)[C@H]1CO` gave FGF22 binding inactive.
CN(C)c1ccc(/C=C(\C#N)C(=O)c2ccccc2)cc1 was read as MT1-MMP act inh inactive, Granule exo inh inactive, VLA-4 inh inactive, DAGLB inh inactive, ABCB6 inh MLPCN inactive and FGF22 binding inactive.
Screening COCCN(C(=O)C(=O)NC1CCCC1)C(C(=O)NC1CCCC1)c1ccccc1F (centres undefined) returned MT1-MMP act inh inactive, Granule exo inh inactive, VLA-4 inh inactive, DAGLB inh inactive, ABCB6 inh MLPCN inactive and FGF22 binding 44.
CCOc1ccccc1N1CC(C(=O)Nc2c(C)n(C)n(-c3ccccc3)c2=O)CC1=O (centres undefined) was read as MT1-MMP act inh inactive, Granule exo inh inactive, VLA-4 inh inactive, DAGLB inh inactive, ABCB6 inh MLPCN inactive and FGF22 binding 43.3.
Screening C[C@@H]1CN([C@H](C)CO)C(=O)c2cccc(NC(=O)c3ccc(-c4nccs4)cc3)c2O[C@H]1CN(C)S(=O)(=O)c1ccc(Cl)cc1 returned FGF22 binding inactive.
Screening Cc1nnc(SCCOc2ccccc2)s1 returned MT1-MMP act inh inactive, Granule exo inh inactive, VLA-4 inh inactive, DAGLB inh inactive, ABCB6 inh MLPCN inactive and FGF22 binding 44.1.
O=C(c1ccccc1[N+](=O)[O-])N1CCc2ccccc2C1 was read as MT1-MMP act inh inactive, Granule exo inh inactive, VLA-4 inh inactive, DAGLB inh inactive and ABCB6 inh MLPCN inactive.
For COc1ccc(OC)c(S(=O)(=O)Oc2ccc(N)c3ccccc23)c1 the results were MT1-MMP act inh inactive, Granule exo inh 75, VLA-4 inh inactive, DAGLB inh inactive, ABCB6 inh MLPCN inactive and FGF22 binding inactive.
`COc1ccc(NC(=O)Nc2ccc3c(c2)C(=O)N([C@@H](C)CO)C[C@@H](C)[C@H](CN(C)C(=O)Nc2cccc4ccccc24)O3)cc1` gave FGF22 binding inactive.
For CCC(=O)N1C[C@H](C)[C@@H](OC)CN(C)C(=O)c2ccc(NC(=O)C3CCOCC3)cc2OC[C@@H]1C the results were FGF22 binding inactive.
Screening CCOc1ccc(N2C(=O)C3C(c4ccc(O)cc4)NC(CCSC)(C(=O)OC)C3C2=O)cc1 (centres undefined) returned MT1-MMP act inh inactive, Granule exo inh inactive, VLA-4 inh inactive, DAGLB inh inactive, ABCB6 inh MLPCN inactive and FGF22 binding 44.
Cc1cc(C)n(-c2cccc(CN(C)Cc3nc(-c4cnccn4)no3)c2)n1 was read as MT1-MMP act inh inactive, Granule exo inh inactive, VLA-4 inh inactive, DAGLB inh inactive, ABCB6 inh MLPCN inactive and FGF22 binding 44.
`O=C(C[C@@H]1C=C[C@@H](NC(=O)CC2CC2)[C@@H](CO)O1)NCc1ccc(Cl)cc1` gave FGF22 binding inactive.
For Cc1ccc(NS(=O)(=O)c2c(F)cc(F)c(Cl)c2F)cc1S(=O)(=O)N1CCOCC1 the results were MT1-MMP act inh inactive, Granule exo inh inactive, VLA-4 inh inactive, DAGLB inh inactive, ABCB6 inh MLPCN inactive and FGF22 binding 44.
Screening CSc1nc2ncc3c(n2n1)CC(C)(C)CC3=O returned MT1-MMP act inh inactive, Granule exo inh inactive, VLA-4 inh inactive, ABCB6 inh MLPCN inactive and FGF22 binding inactive.
`CCNC(=O)NC(=O)COC(=O)c1ccccc1SCC(=O)NC(=O)NCC` gave MT1-MMP act inh 35, Granule exo inh inactive, VLA-4 inh inactive, DAGLB inh inactive and ABCB6 inh MLPCN inactive.
For COc1ccc(CCN=C(C)C2=C(O)C(c3ccccc3)OC2=O)cc1OC (centres undefined) the results were MT1-MMP act inh inactive, Granule exo inh inactive, VLA-4 inh inactive, DAGLB inh inactive, ABCB6 inh MLPCN inactive and FGF22 binding 42.9.
CCC(=O)N1CC2(C1)CN(C(C)=O)[C@@H](CO)c1[nH]c3cc(OC)ccc3c12 was read as FGF22 binding inactive.
For C[C@H]1CN([C@@H](C)CO)C(=O)Cc2cc(NC(=O)Nc3ccccc3)ccc2O[C@H]1CN(C)C(=O)Nc1ccccc1 the results were FGF22 binding inactive.
Screening CC(=O)Nc1ccc2nc(NC(=O)COc3ccccc3Cl)sc2c1 returned MT1-MMP act inh inactive, Granule exo inh inactive, VLA-4 inh inactive, DAGLB inh inactive, ABCB6 inh MLPCN inactive and FGF22 binding 43.2.
`C[C@H](CO)N1C[C@H](C)[C@H](CN(C)Cc2ccc(C(=O)O)cc2)Oc2ccc(NC(=O)Cc3ccccc3)cc2C1=O` gave FGF22 binding inactive.
`COc1ccc(-c2nc(N)ncc2-c2csc(C)n2)c(O)c1OC` gave MT1-MMP act inh inactive, Granule exo inh inactive, VLA-4 inh inactive, DAGLB inh inactive, ABCB6 inh MLPCN inactive and FGF22 binding 44.
Screening CCOC(=O)/C=C1\SCC(=O)N1CC(=O)NCc1ccc(OC)c(OC)c1 returned MT1-MMP act inh inactive, Granule exo inh inactive, VLA-4 inh inactive, DAGLB inh inactive, ABCB6 inh MLPCN inactive and FGF22 binding 43.
Screening CC(C)c1csc(CN2CCC(C(=O)Nc3cccc(-c4ccco4)c3)CC2)n1 returned MT1-MMP act inh inactive, Granule exo inh inactive, DAGLB inh inactive, ABCB6 inh MLPCN inactive and FGF22 binding 44.
For COc1ccc(/C=C(\C#N)C(=O)OCC(=O)NCc2ccccc2)cc1 the results were MT1-MMP act inh inactive, Granule exo inh inactive, VLA-4 inh inactive, DAGLB inh inactive, ABCB6 inh MLPCN inactive and FGF22 binding 33.8.
For O=C1CCCC2=C1C(c1ccccc1)CC(=O)N2c1ccc(F)cc1F (centres undefined) the results were MT1-MMP act inh inactive, Granule exo inh inactive, VLA-4 inh inactive, DAGLB inh inactive, ABCB6 inh MLPCN inactive and FGF22 binding 43.
For C[C@H]1CN([C@@H](C)CO)S(=O)(=O)c2ccc(C#Cc3ccc(F)cc3)cc2O[C@@H]1CN(C)C(=O)c1ccccn1 the results were FGF22 binding inactive.
O=C(C1CCCCC1)N1C[C@H]2[C@@H](c3ccccc31)[C@H](CO)N2CC1CCOCC1 was read as FGF22 binding inactive.
